This note sets out measurements from ChEMBL document CHEMBL4261489, “Quantitative measurement of intracellular HDAC1/2 drug occupancy using a trans-cyclooctene largazole thiol probe” (Medchemcomm, 2017).

Calls of active or inactive are those of the source. The calls are words filed in the database; no cut-off is given here.

In data set [1] the target is T1, Histone deacetylase 1 (Homo sapiens, UniProt Q13547). Put plainly: Binding affinity to HDAC1 in human CD34positive cell-derived erythroid progenitor cells measured up to 120 mins by tetrazine-PEG4-biotin-based SDS-PAGE/immunoblot analysis.
T1 sequence (Q13547 whole entry): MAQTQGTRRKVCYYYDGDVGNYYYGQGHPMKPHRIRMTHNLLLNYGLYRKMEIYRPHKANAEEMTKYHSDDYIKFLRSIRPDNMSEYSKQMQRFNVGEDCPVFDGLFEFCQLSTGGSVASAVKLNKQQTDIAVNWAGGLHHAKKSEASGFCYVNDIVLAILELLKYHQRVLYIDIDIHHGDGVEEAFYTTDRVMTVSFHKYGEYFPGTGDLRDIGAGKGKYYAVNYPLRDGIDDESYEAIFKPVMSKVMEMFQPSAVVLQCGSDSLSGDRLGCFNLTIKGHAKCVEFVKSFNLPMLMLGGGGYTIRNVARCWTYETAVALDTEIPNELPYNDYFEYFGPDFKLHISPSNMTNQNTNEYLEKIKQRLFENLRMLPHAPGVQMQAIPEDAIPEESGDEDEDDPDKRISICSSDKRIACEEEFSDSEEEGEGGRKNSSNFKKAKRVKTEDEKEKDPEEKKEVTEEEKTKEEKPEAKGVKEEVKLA
The target of a further data set is T2, Histone deacetylase 8 (Homo sapiens, UniProt Q9BY41).
T2 sequence (Q9BY41 whole entry): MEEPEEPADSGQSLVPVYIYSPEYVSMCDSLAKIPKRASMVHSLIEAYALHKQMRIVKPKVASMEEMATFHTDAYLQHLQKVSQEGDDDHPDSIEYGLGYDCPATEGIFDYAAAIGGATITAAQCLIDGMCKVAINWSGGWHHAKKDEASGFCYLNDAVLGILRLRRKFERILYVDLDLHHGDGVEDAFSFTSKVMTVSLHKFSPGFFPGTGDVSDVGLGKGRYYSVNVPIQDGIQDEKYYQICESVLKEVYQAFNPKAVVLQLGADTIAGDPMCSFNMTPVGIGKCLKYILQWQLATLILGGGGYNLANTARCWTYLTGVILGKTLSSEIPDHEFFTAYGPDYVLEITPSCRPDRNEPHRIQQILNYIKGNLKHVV
Nature of the data set: Inhibition of C-terminal His-tagged full length recombinant human HDAC8 expressed in baculovirus infected Sf9 insect cells using HDAC class 2a substrate 1 after 30 mins by fluorescence assay. The gist of the method: (§1)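 Fluorogenic deacetylation was run at 37 °C for 30 min in HEPES pH 7.5 buffer with NaCl, KCl, Tween 20, TCEP and BSA. Enzyme and substrate were: HDAC1 10 ng, HDAC2 5 ng or HDAC3 2 ng with 10 µM substrate 3; HDAC8 10 ng with 2 µM class 2a substrate 1. Compound ran at 0.001–10000 nM. Developer was added for 20 min at RT and fluorescence read at Ex360/Em460.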

Data set [2] deals with Histone deacetylase 3/Nuclear receptor corepressor 2 (HDAC3/NCoR2) (Homo sapiens, UniProt O15379). Put plainly: Inhibition of C-terminal His-tagged full length recombinant human HDAC3/N-terminal GST-tagged NCOR2 (395 to 489 residues) expressed in baculovirus infected Sf9 insect cells using HDAC substrate 3 after 30 mins by fluorescence assay. The gist of the method: as §1
Histone deacetylase 3/Nuclear receptor corepressor 2 (HDAC3/NCoR2), sequence (O15379 whole entry, the tested form may be a part): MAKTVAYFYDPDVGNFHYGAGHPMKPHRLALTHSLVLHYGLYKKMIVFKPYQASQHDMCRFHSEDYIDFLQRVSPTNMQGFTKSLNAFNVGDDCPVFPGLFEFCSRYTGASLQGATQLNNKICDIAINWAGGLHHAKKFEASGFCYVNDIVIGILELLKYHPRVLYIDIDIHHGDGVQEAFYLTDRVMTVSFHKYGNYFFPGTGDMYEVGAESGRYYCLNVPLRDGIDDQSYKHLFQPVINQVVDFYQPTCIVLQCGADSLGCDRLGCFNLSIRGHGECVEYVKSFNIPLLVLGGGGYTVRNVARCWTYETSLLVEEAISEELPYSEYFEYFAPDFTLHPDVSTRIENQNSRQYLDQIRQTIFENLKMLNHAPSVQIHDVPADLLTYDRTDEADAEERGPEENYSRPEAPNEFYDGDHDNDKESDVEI
Histone deacetylase 3/Nuclear receptor corepressor 2 (HDAC3/NCoR2), sequence (Q9Y618 whole entry, further chain, the tested form may be a part): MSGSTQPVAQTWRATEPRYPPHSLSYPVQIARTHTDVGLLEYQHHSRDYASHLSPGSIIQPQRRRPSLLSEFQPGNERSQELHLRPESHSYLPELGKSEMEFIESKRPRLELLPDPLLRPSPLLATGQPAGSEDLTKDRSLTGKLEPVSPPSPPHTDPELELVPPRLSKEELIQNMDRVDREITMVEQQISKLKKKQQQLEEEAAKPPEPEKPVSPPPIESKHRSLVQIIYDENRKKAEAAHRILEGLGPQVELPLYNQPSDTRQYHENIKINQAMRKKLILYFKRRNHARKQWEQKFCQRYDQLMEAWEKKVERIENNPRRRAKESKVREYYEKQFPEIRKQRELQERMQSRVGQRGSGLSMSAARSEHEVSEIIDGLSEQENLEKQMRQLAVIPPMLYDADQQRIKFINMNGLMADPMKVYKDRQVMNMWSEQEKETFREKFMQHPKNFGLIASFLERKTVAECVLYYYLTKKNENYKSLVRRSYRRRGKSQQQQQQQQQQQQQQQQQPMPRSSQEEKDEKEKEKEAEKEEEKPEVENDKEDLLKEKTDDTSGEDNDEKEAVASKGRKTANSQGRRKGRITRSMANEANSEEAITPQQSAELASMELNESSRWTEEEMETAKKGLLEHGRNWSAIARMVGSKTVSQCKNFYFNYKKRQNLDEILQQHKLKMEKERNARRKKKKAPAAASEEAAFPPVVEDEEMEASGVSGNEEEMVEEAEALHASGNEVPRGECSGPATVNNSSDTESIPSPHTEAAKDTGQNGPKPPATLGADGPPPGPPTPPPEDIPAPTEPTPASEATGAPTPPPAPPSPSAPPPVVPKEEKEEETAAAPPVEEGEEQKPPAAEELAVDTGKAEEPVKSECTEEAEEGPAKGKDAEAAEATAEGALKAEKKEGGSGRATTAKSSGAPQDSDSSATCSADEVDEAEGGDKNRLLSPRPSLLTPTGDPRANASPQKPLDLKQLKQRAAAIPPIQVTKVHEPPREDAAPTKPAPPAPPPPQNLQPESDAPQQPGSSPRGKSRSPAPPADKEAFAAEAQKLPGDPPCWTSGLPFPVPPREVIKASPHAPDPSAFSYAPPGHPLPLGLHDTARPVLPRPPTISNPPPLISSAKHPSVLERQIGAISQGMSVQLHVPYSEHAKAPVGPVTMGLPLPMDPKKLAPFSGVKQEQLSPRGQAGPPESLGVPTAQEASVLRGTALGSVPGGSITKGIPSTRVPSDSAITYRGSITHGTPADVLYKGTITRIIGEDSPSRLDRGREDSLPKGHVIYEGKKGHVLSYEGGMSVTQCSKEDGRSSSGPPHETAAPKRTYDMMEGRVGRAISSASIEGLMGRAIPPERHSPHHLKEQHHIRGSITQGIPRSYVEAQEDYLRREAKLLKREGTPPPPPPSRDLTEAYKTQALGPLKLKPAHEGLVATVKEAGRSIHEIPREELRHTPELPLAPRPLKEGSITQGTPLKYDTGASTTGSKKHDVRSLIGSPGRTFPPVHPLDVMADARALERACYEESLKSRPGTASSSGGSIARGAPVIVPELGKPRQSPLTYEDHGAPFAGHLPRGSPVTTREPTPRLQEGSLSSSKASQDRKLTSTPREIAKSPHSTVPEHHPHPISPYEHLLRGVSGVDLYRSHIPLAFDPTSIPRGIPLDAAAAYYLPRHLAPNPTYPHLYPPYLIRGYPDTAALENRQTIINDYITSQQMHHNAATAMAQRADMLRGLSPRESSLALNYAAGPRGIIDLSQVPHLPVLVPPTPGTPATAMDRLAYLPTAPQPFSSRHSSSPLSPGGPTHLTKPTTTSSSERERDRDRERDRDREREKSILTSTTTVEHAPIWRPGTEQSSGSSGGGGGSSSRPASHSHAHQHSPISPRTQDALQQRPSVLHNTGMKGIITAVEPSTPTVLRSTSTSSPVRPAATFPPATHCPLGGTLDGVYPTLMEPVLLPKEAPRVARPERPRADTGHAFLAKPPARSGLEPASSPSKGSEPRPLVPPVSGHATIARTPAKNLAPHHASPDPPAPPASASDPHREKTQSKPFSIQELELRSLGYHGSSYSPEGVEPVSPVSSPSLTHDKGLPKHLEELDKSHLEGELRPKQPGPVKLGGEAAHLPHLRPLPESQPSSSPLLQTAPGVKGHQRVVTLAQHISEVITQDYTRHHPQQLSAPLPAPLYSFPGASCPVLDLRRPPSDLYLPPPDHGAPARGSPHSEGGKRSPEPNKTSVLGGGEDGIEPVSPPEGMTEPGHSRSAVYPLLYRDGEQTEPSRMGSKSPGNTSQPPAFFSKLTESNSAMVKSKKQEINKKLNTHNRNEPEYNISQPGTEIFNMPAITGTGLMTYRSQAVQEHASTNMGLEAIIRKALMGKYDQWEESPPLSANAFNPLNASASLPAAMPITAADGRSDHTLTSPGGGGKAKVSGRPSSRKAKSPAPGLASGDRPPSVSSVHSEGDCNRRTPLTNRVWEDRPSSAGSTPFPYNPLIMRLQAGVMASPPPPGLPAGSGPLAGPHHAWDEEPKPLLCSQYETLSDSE

Data set [3] has as its target T1, Histone deacetylase 1. Nature of the data set: Competitive binding affinity to HDAC1 in human CD34positive cell-derived erythroid progenitor cells in presence of largazole thiol by tetrazine-PEG4-biotin-based SDS-PAGE/immunoblot analysis. The gist of the method: (§2)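 Mobilized peripheral blood CD34+ cells were expanded 7 days with CC100 cytokines, then 4 days in erythroid medium (SCF, IL-3, EPO, dexamethasone, β-estradiol). Cells got DMSO or 1–100 nM inhibitor (37 °C, 2 h or 24 h), then 3 μM TCO largazole thiol for 10 min. Lysates were clicked with 50 μM tetrazine-PEG4-biotin, pulled down on streptavidin and immunoblotted for HDAC1/2. Occupancy versus vehicle gave OC50 by sigmoidal fit.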

Data set [4] addresses T1, Histone deacetylase 1. Nature of the data set: Binding affinity to HDAC1 in human CD34positive cell-derived erythroid progenitor cells up to 3 uM by tetrazine-PEG4-biotin-based SDS-PAGE/immunoblot analysis.
The target in data set [5] is T3, Histone deacetylase 2 (Homo sapiens, UniProt Q92769). Put plainly: Competitive binding affinity to HDAC2 in human CD34positive cell-derived erythroid progenitor cells in presence of largazole thiol by tetrazine-PEG4-biotin-based SDS-PAGE/immunoblot analysis. In outline: as §2
T3 sequence (Q92769 whole entry): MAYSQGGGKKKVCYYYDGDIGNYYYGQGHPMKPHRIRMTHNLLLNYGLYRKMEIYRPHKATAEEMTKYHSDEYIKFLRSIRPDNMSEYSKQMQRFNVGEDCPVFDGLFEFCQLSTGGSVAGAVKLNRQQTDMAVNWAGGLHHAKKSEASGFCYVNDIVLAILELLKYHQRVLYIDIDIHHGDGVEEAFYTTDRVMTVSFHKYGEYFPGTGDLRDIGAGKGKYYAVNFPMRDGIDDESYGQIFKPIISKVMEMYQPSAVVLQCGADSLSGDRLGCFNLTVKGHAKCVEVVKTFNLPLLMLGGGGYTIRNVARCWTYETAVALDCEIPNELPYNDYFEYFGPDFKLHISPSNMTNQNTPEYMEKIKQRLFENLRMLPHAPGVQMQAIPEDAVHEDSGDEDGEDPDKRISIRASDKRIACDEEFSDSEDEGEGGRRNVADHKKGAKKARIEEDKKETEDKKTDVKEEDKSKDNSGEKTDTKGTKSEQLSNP
For data set [6], the target named is T3, Histone deacetylase 2. Nature of the data set: Binding affinity to HDAC2 in human CD34positive cell-derived erythroid progenitor cells up to 3 uM by tetrazine-PEG4-biotin-based SDS-PAGE/immunoblot analysis.
A short description of data set [7]: Apparent permeability of the compound. The data set is classed as ADME. The following applies: not told.
Data set [8] addresses Histone deacetylase 3 (Homo sapiens) (UniProt O15379). Put plainly: Binding affinity to HDAC3 in human CD34positive cell-derived erythroid progenitor cells by tetrazine-PEG4-biotin-based SDS-PAGE/immunoblot analysis.
Data set [9] concerns the target T3, Histone deacetylase 2. Nature of the data set: Binding affinity to HDAC2 in human CD34positive cell-derived erythroid progenitor cells measured up to 120 mins by tetrazine-PEG4-biotin-based SDS-PAGE/immunoblot analysis.
Data set [10] has as its target T1, Histone deacetylase 1. Nature of the data set: Inhibition of C-terminal FLAG/His-tagged full length recombinant human HDAC1 expressed in baculovirus infected Sf9 insect cells using HDAC substrate 3 after 30 mins by fluorescence assay. In outline: as §1
Data set [11] has as its target T3, Histone deacetylase 2. Nature of the data set: Inhibition of C-terminal FLAG or His-tagged full length recombinant human HDAC2 expressed in baculovirus infected Sf9 insect cells using HDAC substrate 3 after 30 mins by fluorescence assay. The gist of the method:
as §1

The target in data set [12] is T3, Histone deacetylase 2.

Histone deacetylase 3 (Homo sapiens), sequence (O15379 whole entry): as the sequence (O15379 whole entry, the tested form may be a part) above

On to `C[C@@]12CSC(=N1)c1csc(n1)CNC(=O)C[C@@H](/C=C/CCS)OC(=O)[C@H](CCCCNC(=O)O[C@@H]1CC/C=C/CCC1)NC2=O`, for which the outcome on Histone deacetylase 1 [1], on Histone deacetylase 1 [3], at Histone deacetylase 1 [4], at Histone deacetylase 2 [5], on Histone deacetylase 2 [6] and at Histone deacetylase 2 [9] was Active. Besides, the IC50 was found to be 1110 nM on Histone deacetylase 8, 1.1 nM in data set [2], 1.9 nM on Histone deacetylase 1 [10] and 6.6 nM on Histone deacetylase 2 [11]. In addition, the Papp in data set [7] was 3.23 ×10⁻⁶ cm/s. In addition, in [8], the result was inactive.

Consider `O=C(/C=C/c1ccc(CN(CCO)CCc2c[nH]c3ccccc23)cc1)NO`, for which, at Histone deacetylase 2 [12], the Occ50 stood at 3 nM.
